Measurements pooled from the literature.
Cell line: A549

| Structure (SMILES) | test | setting | IC50 [µM] |
| --- | --- | --- | --- |
| CC1=C(O)C(=O)C=C2C1=CC=C1[C@@]2(C)CC[C@@]2(C)[C@@H]3C[C@](C)(C(=O)OCCCN4C(=O)C5C=CC=CC5C4=O)CC[C@]3(C)CC[C@]12C (stereo partly drawn) | cell growth or viability, MTT | 48 h | 3.65 |
| COC(=O)/C=C1\S/C(=N\C(=O)c2ccc3ccccc3c2)N(C2CCCCC2)C1=O | cell growth or viability | 48 h | 13.4 |
| CN1CCN(CCCn2cccc2/C=N/NC(=O)Nc2cc3c(Nc4ccc(F)c(Cl)c4)ncnc3cc2O[C@H]2CCOC2)CC1 | cell growth or viability, MTT | 72 h | 4.06 |
| COc1cccc2c1C(=O)c1c(O)c3c(c(O)c1C2=O)C[C@@](O)(C(=O)CO)C[C@@H]3O[C@H]1C[C@H](N)[C@H](O)[C@H](C)O1 | cell growth or viability, MTT | 48 h | 5.06 |
| C=CC1=C(C)c2cc3[nH]c(cc4nc(cc5[nH]c(cc1n2)c(C)c5CCC(=O)O)C(CCC(=O)O)=C4C)c(C)c3C=C | cell growth or viability | 4 h, dark | > 100 |
| O=C(CN1C(=O)/C(=C/c2ccco2)SC1=S)Nc1ccccc1 | cell growth or viability, MTT | – | 14.9 |
| Cc1cccc(NC(=O)NNC(=O)c2ccc(Nc3nccc(-c4ccccn4)n3)cc2)c1 | cell growth or viability, MTT | – | > 40 |
| NS(=O)(=O)OC[C@@H]1C[C@@H](n2ccc3c(N[C@H]4CCc5ccccc54)ncnc32)C[C@@H]1O | cell growth or viability, CCK-8 | 72 h | 0.8 |
| CCN(CC)CCCn1cccc1/C=N/NC(=O)Nc1cc2c(Nc3ccc(F)c(Cl)c3)ncnc2cc1OC | cell growth or viability, MTT | 72 h | 2.38 |
| COc1ccc(NC(=O)NNC(=O)c2cccc(Nc3nccc(-c4cccnc4)n3)c2)c(OC)c1 | cell growth or viability, MTT | 24 h | > 40 |
| CCC(=O)Nc1cc(Nc2nc(N3CCc4sccc4C3)c3cccnc3n2)c(OC)cc1N1CCN(CCO)CC1 | cell growth or viability, MTT | – | > 50 |
| O=C(NC(=S)NCc1ccc(CNC(=S)NC(=O)c2ccc3ccccc3c2)cc1)c1ccc2ccccc2c1 | cell growth or viability | 48 h | 2.82 |
| C=CC(=O)Nc1cc(Nc2nc(N3CCOCC3)c3sccc3n2)c(OC)cc1N(C)CCN(C)C | cell growth or viability, MTT | – | > 50 |
| CCOC(=O)/C=C1\S/C(=N\C(=O)c2ccc3ccccc3c2)N(C2CCCCC2)C1=O | cell growth or viability | 48 h | 13.8 |
| Nc1ccc(Cl)c[n+]1[Pt-2]([Cl])([Cl])[n+]1cc(Cl)ccc1N | cell growth or viability, MTT | 48 h | 6.34 |
| COc1cc2ncnc(Nc3ccc(F)c(Cl)c3)c2cc1NC(=O)N/N=C/c1cccn1CCCN1CCCCC1 | cell growth or viability, MTT | 72 h | 3.08 |
| COc1ccc(-c2csc(Nc3ccc4c(O)ncnc4c3)n2)cc1 | cell growth or viability, MTT | – | 25 |
| COc1ccc(NC(=O)Nc2ccc(OCc3nccc(OC)c3OC)cc2)cc1 | cell growth or viability, MTT | 72 h | 16.7 |
| COc1ccccc1OCCNC[C@@H](O)COc1cccc2[nH]c3ccccc3c12 | cell growth or viability, CCK-8 | – | 23.4 |

| Structure (SMILES) | test | setting | IC50 [µM] |
| --- | --- | --- | --- |
| Cn1c(=O)c2c(ncn2Cc2nnc(SCC(=O)Nc3ccccc3)n2-c2ccccc2)n(C)c1=O | cell growth or viability, MTT | – | 143 |
| CC(=O)O[C@H]1C(=O)[C@@]2(C)[C@H]([C@H](OC(=O)c3ccccc3)[C@]3(O)C[C@H](OC(=O)[C@H](O)[C@@H](NC(=O)c4ccccc4)c4ccccc4)C(C)=C1C3(C)C)[C@]1(OC(C)=O)CO[C@@H]1C[C@@H]2O | cell growth or viability, CCK-8 | 72 h | 0.0206 |
| COc1cc2ncnc(Nc3ccc(F)c(Cl)c3)c2cc1NC(=O)N/N=C/c1cccn1CCN1CCCCC1 | cell growth or viability, MTT | 72 h | 2.31 |
| COc1c2c(cc3c1OCO3)[C@]13C=C[C@H](OC)C[C@H]1N(C2)C[C@H]3OC(=O)c1cccc(C)c1 | cell growth or viability, WST-1 | – | > 10 |
| O=C(CN1C(=O)/C(=C/c2ccc(Cl)cc2)SC1=S)Nc1ccccc1 | cell growth or viability, MTT | – | 14.3 |
| CC(C)=CCC[C@](C)(O)[C@H]1CC[C@]2(C)[C@@H]1[C@H](O)C[C@@H]1[C@@]3(C)CC[C@H](O[C@@H]4O[C@H](CO)[C@@H](O)[C@H](O)[C@H]4O[C@@H]4O[C@H](CO)[C@@H](O)[C@H](O)[C@H]4O)C(C)(C)[C@@H]3CC[C@]12C | cell growth or viability, MTT | 72 h | > 100 |
| Cc1ccc(C)n1-c1ccc(-c2nnco2)cc1 | cell growth or viability, MTT | 72 h | 226 |
| COc1ccnc(COc2ccc(NC(=O)Nc3cc(F)cc(F)c3)cc2)c1OC | cell growth or viability, MTT | 72 h | 17.3 |
| COc1cc2ncnc(Nc3ccc(F)c(Cl)c3)c2cc1NC(=O)N/N=C/c1cccn1CCCN1CCCC1 | cell growth or viability, MTT | 72 h | 2.45 |
| Brc1ccc(Nc2nc(NCCc3ccccc3)nc(NCCc3ccccc3)n2)cc1 | cell growth or viability, SRB | 72 h | 19.7 |
| O=C(Nc1nnc(-c2cc3ccccc3[nH]2)s1)c1cc2c([nH]c3ccccc32)c(-c2ccc(Cl)cc2)n1 | cell growth or viability, MTT | 72 h | 3.33 |
| CC(=O)OCCOC(=O)[C@]1(C)CC[C@]2(C)CC[C@]3(C)C4=CC=C5C(=CC(=O)C(O)=C5C)[C@]4(C)CC[C@@]3(C)[C@@H]2C1 | cell growth or viability, MTT | 48 h | 3.19 |
| COc1ccc(NC(=O)Nc2ccc(OCc3ncc(C)c(OC)c3C)cc2)cc1 | cell growth or viability, MTT | 72 h | 12.9 |
| COc1ccccc1/C=C/CNCC(O)COc1ccc(C2CCCCC2)cc1 (stereo not drawn) | cell growth or viability, CCK-8 | 72 h | 11.2 |
| CCN(CC)C/C=N/NC(=O)Nc1cc2c(Nc3ccc(F)c(Cl)c3)ncnc2cc1OC | cell growth or viability, MTT | 72 h | 6.19 |
| O=C(NC(=S)NC1CCCCC1)c1ccc2ccccc2c1 | cell growth or viability | 48 h | 5.72 |
| CCCCC/C=C/C(=O)CCc1ccc(O)c(OC)c1 | cell growth or viability, SRB | – | 18.6 |
| COc1cc2ncnc(Nc3ccc(F)c(Cl)c3)c2cc1NC(=O)N/N=C/c1cccn1CCN1CCN(C)CC1 | cell growth or viability, MTT | 72 h | 2.34 |
| C=CC(=O)Nc1cc(Nc2nc(N3CCc4sccc4C3)c3cccnc3n2)c(OC)cc1N(C)CCN(C)C | cell growth or viability, MTT | – | 21.9 |

| Structure (SMILES) | test | setting | IC50 [µM] |
| --- | --- | --- | --- |
| CN1C(=O)/C(=N\NC(=O)c2cc3ccccc3[nH]2)c2cc(Cl)ccc21 | cell growth or viability | – | 2.13 |
| CS(=O)(=O)c1ccc(-n2cc(/C=N/N=c3\[nH]c(-c4ccc(Br)cc4)cs3)c(-c3ccc(Br)cc3)n2)cc1 | cell growth or viability, MTT | 48 h | 9.41 |
| COc1cc([C@@H]2c3cc4c(cc3[C@@H](O[C@@H]3O[C@@H]5CO[C@@H](C)O[C@H]5[C@H](O)[C@H]3O)[C@H]3COC(=O)[C@H]23)OCO4)cc(OC)c1O | cell growth or viability, MTT | 72 h | 2 |
| CNC(=O)c1cc(Oc2ccc(NC(=O)Nc3ccc(Cl)c(C(F)(F)F)c3)cc2)ccn1 | cell growth or viability, MTT | 24 h | > 40 |
| O=c1[nH]cc(S(=O)(=O)Nc2cccc(-c3nnc(-c4cccc(Cl)c4)o3)c2)c(=O)[nH]1 | cell growth or viability, MTT | 24 h | 0.78 |
| Cc1c(OCC(F)(F)F)ccnc1COc1ccc(NC(=O)Nc2ccc(F)cc2)cc1 | cell growth or viability, MTT | 72 h | 5.37 |
| COc1cc(N(C)CCN(C)C)c(NC(=O)/C=C/C(C)C)cc1Nc1nc(Nc2cnn(C)c2)c2sccc2n1 | cell growth or viability, MTT | – | 0.44 |
| COCCCOC(=O)[C@]1(C)CC[C@]2(C)CC[C@]3(C)C4=CC=C5C(=CC(=O)C(O)=C5C)[C@]4(C)CC[C@@]3(C)[C@@H]2C1 | cell growth or viability, MTT | 48 h | 3.22 |
| COc1cc(C=C(C(=O)/C=C/c2ccc(OC)c(OC)c2)C(=O)/C=C/c2ccc(OC)c(OC)c2)ccc1O | colony formation | 9 days | < 0.2 |
| O=C1Nc2ccc(F)cc2/C1=N/NC(=O)c1cc2ccccc2[nH]1 | cell growth or viability | – | > 30 |
| COc1ccccc1NCCCNCC(O)COc1cccc2[nH]c3ccccc3c12 (stereo not drawn) | cell growth or viability, CCK-8 | 72 h | 10.8 |
| Cc1cc(=O)[nH]n1C(=O)c1ccc(-n2c(C)ccc2C)cc1 | cell growth or viability, MTT | 72 h | 208 |
| CCC(=O)Nc1cc(Nc2nc(N3CCc4sccc4C3)c3cccnc3n2)c(OC)cc1N1CCOCC1 | cell growth or viability, MTT | – | > 50 |
| COc1ccccc1CCNCC(O)COc1cccc2[nH]c3ccccc3c12 (stereo not drawn) | cell growth or viability, CCK-8 | 72 h | 13.3 |
| O=[N+]([O-])c1ccc(-c2csc(Nc3ccc4c(O)ncnc4c3)n2)cc1 | cell growth or viability, MTT | – | 17.9 |
| C=CC(=O)Nc1cc(Nc2nc(Nc3cnn(C)c3)c3sccc3n2)c(OC)cc1N(C)CCN(C)C | cell growth or viability, MTT | – | > 50 |
| COc1ccc(-c2nn(-c3ccc(S(C)(=O)=O)cc3)cc2/C=N/N=c2\[nH]c(-c3ccc(Br)cc3)cs2)cc1 | cell growth or viability, MTT | 48 h | 14.3 |
| COc1cc2ncnc(Nc3ccc(F)c(Cl)c3)c2cc1NC(=O)N/N=C/CN(C)C | cell growth or viability, MTT | 72 h | 5.52 |
| COCCCOc1ccnc(COc2ccc(NC(=O)Nc3ccc(F)cc3)cc2)c1C | cell growth or viability, MTT | 72 h | 5.74 |
